In ChEMBL document CHEMBL4825680, “Structure-based discovery of potent and selective small-molecule inhibitors targeting signal transducer and activator of transcription 3 (STAT3)” (Eur J Med Chem, 2021):
Activity calls are given as the source filed them. No cut-off for these calls is given here.

Tests used:
[1] = AUC(0 to last) in Sprague-Dawley rat at 10 mg/kg, po measured up to 24 hrs by LC-MS/MS analysis; assay type: ADME, organism-based; design: route oral, dose 10 mg/kg, time <=24; details: in vivo
Procedure, shortened: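 Male SD rats given a single oral dose of 10 mg/kg in DMSO/0.5% HPMC (5/95, v/v). Blood was drawn at 0.25, 0.5, 1, 2, 4, 8 and 24 h, and plasma was analysed by LC-MS/MS on a BEH phenyl column with a formic acid water/acetonitrile mobile phase.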

[2] = system: MDA231-LM2-4175; assay: Inhibition of cell invasion in human MDA231-LM2-4175 cells incubated for 12 hrs by crystal violet staining based transwell assay; assay type: functional; details: dose 1-3 µM
Procedure, shortened: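 Cells seeded at 1.5×10^4–3×10^4 per well in the upper chamber of 8.0 µm pore Transwell inserts and treated with graded compound for 12 h. Non-invading cells removed with cotton. Invaded cells fixed in 4% paraformaldehyde, stained with crystal violet, photographed and counted. Triplicate.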

[3] = molecular target: T1, Signal transducer and activator of transcription 5A (Homo sapiens) (UniProt P42229); assay: Inhibition of STAT5 phosphorylation at Y694 residue in human HCC70 cells at 0.3 to 3 uM after 3 hrs by Western blotting analysis; assay type: cell-based; details: dose 0.3-3 µM
T1 sequence (whole entry): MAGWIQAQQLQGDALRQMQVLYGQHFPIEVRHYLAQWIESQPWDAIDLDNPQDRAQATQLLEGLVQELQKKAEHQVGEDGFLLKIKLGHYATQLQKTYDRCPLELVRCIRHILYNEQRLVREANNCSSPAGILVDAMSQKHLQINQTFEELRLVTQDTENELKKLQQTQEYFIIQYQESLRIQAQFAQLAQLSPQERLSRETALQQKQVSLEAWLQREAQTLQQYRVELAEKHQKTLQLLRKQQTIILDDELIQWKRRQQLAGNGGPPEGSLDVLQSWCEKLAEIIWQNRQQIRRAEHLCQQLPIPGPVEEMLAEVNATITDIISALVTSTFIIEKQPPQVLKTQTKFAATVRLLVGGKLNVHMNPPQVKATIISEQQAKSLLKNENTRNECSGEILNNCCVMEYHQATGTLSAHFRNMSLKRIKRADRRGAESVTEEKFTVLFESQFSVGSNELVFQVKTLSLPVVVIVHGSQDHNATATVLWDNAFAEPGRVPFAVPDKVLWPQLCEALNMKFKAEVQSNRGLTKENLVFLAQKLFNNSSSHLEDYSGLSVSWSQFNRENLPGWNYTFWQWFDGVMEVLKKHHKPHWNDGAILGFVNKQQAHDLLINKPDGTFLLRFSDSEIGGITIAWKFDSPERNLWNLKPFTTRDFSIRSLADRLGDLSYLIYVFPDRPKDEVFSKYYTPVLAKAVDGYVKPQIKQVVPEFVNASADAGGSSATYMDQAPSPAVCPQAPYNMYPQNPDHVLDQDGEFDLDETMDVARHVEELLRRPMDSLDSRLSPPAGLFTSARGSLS

[4] = system: Breast cancer cell line; assay: Antitumor activity against patient-derived breast cancer cells xenografted in NOD/SCID mouse assessed as reduction in Ki67 expression at 5 to 15 mg/kg, iv administered once daily for 20 days by immunohistochemical analysis; assay type: functional, organism-based; details: Homo sapiens, dose 5-15 mg/kg, time 20.0 day
[5] = Induction of apoptosis in human MDA231-LM2-4175 cells assessed as necrotic cells at 1 uM after 48 hrs by Annexin-V-FITC/propidium iodide staining based flow cytometric analysis (reference value: 0.531%); assay type: functional
[6] = molecular target: T2, Signal transducer and activator of transcription 3 (Homo sapiens, UniProt P40763); assay: Inhibition of STAT3 phosphorylation at Ser727 residue in human MDA-MB-468 cells at 3 uM after 3 hrs by Western blotting analysis; assay type: cell-based
[7] = molecular target: T2, Signal transducer and activator of transcription 3; assay: Inhibition of STAT3 in human MDA-MB-468 cells assessed as downregulation of Bcl-xL expression at 0.3 to 3 uM after 24 hrs by western blot analysis; assay type: cell-based; details: dose 0.3-3 µM
Procedure, shortened: (§1)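 TNBC cells given vehicle (0.1% DMSO) or graded compound levels for 24 h, lysed in RIPA with PMSF and phosphatase inhibitors. BCA-quantified lysate (20–50 µg) run on SDS-PAGE, transferred to PVDF, blocked in 5% BSA. Probed overnight at 4 °C for Bcl-xL, Mcl-1 and c-Myc, with β-actin. HRP secondary, ECL detection. Three independent experiments.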

[8] = molecular target: T3, Signal transducer and activator of transcription 1-alpha/beta (Homo sapiens) (UniProt P42224); assay: Inhibition of STAT1 phosphorylation at Y701 residue in human MDA-MB-231 cells at 0.3 to 3 uM after 3 hrs by Western blotting analysis; assay type: cell-based; details: dose 0.3-3 µM
T3 sequence (whole entry): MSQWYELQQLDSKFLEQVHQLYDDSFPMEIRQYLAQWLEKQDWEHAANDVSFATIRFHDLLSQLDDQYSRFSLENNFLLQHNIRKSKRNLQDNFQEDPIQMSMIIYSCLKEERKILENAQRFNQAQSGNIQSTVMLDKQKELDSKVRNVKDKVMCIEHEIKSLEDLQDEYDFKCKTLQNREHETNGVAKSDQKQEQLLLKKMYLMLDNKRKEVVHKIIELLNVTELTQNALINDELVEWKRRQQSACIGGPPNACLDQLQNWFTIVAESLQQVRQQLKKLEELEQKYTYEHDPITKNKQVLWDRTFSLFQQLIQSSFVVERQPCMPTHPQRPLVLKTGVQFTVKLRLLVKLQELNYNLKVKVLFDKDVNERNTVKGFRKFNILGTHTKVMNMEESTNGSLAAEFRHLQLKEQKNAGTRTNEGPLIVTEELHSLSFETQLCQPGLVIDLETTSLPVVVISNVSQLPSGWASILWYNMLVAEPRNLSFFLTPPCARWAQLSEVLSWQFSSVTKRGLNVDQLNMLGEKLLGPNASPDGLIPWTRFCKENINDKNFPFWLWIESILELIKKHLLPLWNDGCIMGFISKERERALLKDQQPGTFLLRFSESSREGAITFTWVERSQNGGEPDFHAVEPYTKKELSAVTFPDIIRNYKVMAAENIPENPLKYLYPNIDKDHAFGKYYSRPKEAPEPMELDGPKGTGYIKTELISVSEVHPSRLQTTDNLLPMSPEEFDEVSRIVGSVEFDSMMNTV

[9] = Toxicity in NOD/SCID mouse xenografted with patient-derived breast cancer cells assessed as lethargy at 5 to 15 mg/kg, iv administered once daily for 20 days; assay type: organism-based; details: in vivo, 480 h, dose 5-15 mg/kg, time 20 day
[10] = Antiproliferative activity against human MDA231-LM2-4175 cells assessed as reduction in cell viability after 72 hrs by CCK8 assay; assay type: functional, cell-based; details: MDA231-LM2-4175, 72 h
Procedure, shortened: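 Cells seeded at 1000–8000 per well were grown overnight, then exposed to 0.1–100 μM compound or 0.1% DMSO vehicle for 72 h. CCK-8 was added for 0.5–4 h at 37 °C and absorbance read at 480 nm. Viability = (OD compound − blank)/(OD vehicle − blank) × 100, with medium as blank. IC50 fitted from three independent experiments.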

[11] = molecular target: T2, Signal transducer and activator of transcription 3; assay: Inhibition of STAT3 in human HCC70 cells assessed as downregulation of c-Myc expression at 0.3 to 3 uM after 24 hrs by western blot analysis; assay type: cell-based; details: dose 0.3-3 µM; procedure, shortened: as §1

T2 sequence (P40763 whole entry): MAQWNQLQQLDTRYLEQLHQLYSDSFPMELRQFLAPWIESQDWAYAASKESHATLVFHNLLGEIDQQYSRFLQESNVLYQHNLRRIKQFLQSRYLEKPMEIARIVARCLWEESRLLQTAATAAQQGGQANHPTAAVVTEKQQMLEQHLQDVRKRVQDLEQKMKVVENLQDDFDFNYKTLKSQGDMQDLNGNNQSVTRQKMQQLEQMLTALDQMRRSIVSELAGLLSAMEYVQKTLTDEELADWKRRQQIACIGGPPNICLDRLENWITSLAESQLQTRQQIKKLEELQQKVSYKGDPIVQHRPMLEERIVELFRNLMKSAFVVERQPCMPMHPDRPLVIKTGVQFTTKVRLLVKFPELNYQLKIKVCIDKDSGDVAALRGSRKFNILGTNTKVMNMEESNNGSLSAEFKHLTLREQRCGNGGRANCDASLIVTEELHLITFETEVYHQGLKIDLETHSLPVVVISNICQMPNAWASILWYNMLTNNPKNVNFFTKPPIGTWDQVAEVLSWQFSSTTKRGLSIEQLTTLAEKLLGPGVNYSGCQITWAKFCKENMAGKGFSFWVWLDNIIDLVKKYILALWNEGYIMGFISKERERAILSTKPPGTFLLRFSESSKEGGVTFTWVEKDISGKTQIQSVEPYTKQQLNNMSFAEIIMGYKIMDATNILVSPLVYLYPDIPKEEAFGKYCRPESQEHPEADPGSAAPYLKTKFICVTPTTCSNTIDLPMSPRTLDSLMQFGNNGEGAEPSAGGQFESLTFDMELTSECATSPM

In the case of `O=C(Cc1c(-c2ccccc2)nc2ccccn12)Nc1ccc2c(c1)S(=O)(=O)C=C2`, the AUC(0-t) at 24 h [1] is reported as 54.6 ng·h/mL, the inhibition [2] is reported as “Dose-Dependent Effect” and the inhibition [3] is reported as “inactive”. The Activity [4] was “Active”, the Activity [5] was 1.1% and the inhibition [6] was “inactive”. The inhibition [7] was “Active”, the inhibition [8] was “inactive” and the Activity [9] was “Non-Toxic”. For the same compound, the IC50 [10] was 2500 nM and the inhibition [11] was “Active”.
